Results taken from ChEMBL document CHEMBL4152390, “Discovery of the First-in-Class Dual Histone Deacetylase-Proteasome Inhibitor” (J Med Chem, 2018).
Calls of active or inactive are those of the source. The rule behind the calls is not given here. Where a SMILES comes first, the peptide text is derived from it. The star is where a group is joined. Cbz = O=C(OCc1ccccc1)*

Legend:
SUP-B15 [1] = assay: Inhibition of proteasome in imatinib-resistant human SUP-B15 cells assessed as increase in cleaved PARP expression at 1 to 100 nM after 24 hrs by immunoblot assay; assay type: cell-based
In short: (§1)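 Cells treated with compounds for 24 h; lysates immunoblotted for PARP alongside acetyl-α-tubulin, acetyl-histone H3 and GAPDH.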

Homo sapiens = species on record: Homo sapiens; assay: Inhibition of proteasome in human HL60 cells assessed as increase in cleaved PARP expression at 1 to 100 nM after 24 hrs by immunoblot assay; assay type: cell-based
In short: (§2)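 Cells exposed for 24 h at indicated concentrations; lysates immunoblotted for acetyl-α-tubulin, acetyl-histone H3, PARP, with GAPDH as loading control.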

SEM cells [2] = assay: Inhibition of proteasome in human SEM cells assessed as increase in cleaved PARP expression at 1 to 100 nM after 24 hrs by immunoblot assay; assay type: cell-based; in short: as §1
SEM cells [3] = assay: Inhibition of proteasome in human SEM cells assessed as increase in aggresome accumulation at 10 nM after 18 hrs by fluorescence microscopic method; assay type: cell-based
In short: (§3)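 Cells treated 18 h, then stained with a proteostat aggresome dye plus DNA stain. Imaged by fluorescence microscopy (63X objective) or analysed by FACS, with aggresome propensity factor from relative mean fluorescence intensity.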

SEM cells [4] = assay: Inhibition of proteasome in human SEM cells assessed as increase in aggresome accumulation at 10 nM after 18 hrs by FACS analysis; assay type: cell-based; in short: as §3
PBMC = assay: cells; assay type: ADME, cell-based; details: Homo sapiens, 72 h
SEM cells [5] = assay: Inhibition of proteasome in human SEM cells assessed as increase in aggresome accumulation at 3 uM after 18 hrs by fluorescence microscopic method; assay type: cell-based
In short: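 SEM cells exposed for 18 h, then labeled with a proteostat aggresome detection kit with DNA counterstain per kit guidelines; aggresomes imaged by fluorescence microscopy with a 63X objective.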

SEM cells [6] = assay: Inhibition of proteasome in human SEM cells assessed as increase in aggresome accumulation at 3 uM after 18 hrs by FACS analysis; assay type: cell-based; in short: as §3
[7] = biological target: T1, Proteasome Macropain subunit MB1 (Homo sapiens, UniProt P28074); assay: Inhibition of chymotrypsin-like activity of 20S proteasome in imatinib-resistant human SUP-B15 cells using Suc-LLVY aminoluciferin as substrate after 2 hrs by proteasome-Glo assay; assay type: cell-based
T1 sequence (P28074 whole entry): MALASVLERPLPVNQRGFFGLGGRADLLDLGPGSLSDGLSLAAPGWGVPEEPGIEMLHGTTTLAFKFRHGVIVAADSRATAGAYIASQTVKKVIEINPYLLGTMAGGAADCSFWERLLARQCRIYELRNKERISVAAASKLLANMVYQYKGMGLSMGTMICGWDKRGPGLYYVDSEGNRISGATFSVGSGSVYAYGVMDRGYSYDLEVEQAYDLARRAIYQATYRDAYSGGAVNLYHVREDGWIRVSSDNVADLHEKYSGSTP

[8] = biological target: T1, Proteasome Macropain subunit MB1; assay: Inhibition of chymotrypsin-like activity of 20S proteasome in human HL60 cells using Suc-LLVY aminoluciferin as substrate after 2 hrs by proteasome-Glo assay; assay type: cell-based
[9] = biological target: T1, Proteasome Macropain subunit MB1; assay: Inhibition of chymotrypsin-like activity of 20S proteasome in human SEM cells using Suc-LLVY aminoluciferin as substrate after 2 hrs by proteasome-Glo assay; assay type: cell-based
SEM cells [10] = assay: Cytotoxicity against human SEM cells after 72 hrs by CellTiter-Glo luminescent cell viability assay; assay type: functional, cell-based
In short: (§4)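 Inhibitors dispensed in increasing concentrations (50 nM–25 μM) and cells exposed 72 h. Viability read by ATP-dependent luminescence (CellTiter-Glo). Raw data normalized to controls. IC50 obtained by sigmoid dose–response fit with non-linear regression.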

[11] = biological target: T2, Protein deacetylase HDAC6 (Homo sapiens) (UniProt Q9UBN7); details: 0.1 to 10 uM
T2 sequence (whole entry): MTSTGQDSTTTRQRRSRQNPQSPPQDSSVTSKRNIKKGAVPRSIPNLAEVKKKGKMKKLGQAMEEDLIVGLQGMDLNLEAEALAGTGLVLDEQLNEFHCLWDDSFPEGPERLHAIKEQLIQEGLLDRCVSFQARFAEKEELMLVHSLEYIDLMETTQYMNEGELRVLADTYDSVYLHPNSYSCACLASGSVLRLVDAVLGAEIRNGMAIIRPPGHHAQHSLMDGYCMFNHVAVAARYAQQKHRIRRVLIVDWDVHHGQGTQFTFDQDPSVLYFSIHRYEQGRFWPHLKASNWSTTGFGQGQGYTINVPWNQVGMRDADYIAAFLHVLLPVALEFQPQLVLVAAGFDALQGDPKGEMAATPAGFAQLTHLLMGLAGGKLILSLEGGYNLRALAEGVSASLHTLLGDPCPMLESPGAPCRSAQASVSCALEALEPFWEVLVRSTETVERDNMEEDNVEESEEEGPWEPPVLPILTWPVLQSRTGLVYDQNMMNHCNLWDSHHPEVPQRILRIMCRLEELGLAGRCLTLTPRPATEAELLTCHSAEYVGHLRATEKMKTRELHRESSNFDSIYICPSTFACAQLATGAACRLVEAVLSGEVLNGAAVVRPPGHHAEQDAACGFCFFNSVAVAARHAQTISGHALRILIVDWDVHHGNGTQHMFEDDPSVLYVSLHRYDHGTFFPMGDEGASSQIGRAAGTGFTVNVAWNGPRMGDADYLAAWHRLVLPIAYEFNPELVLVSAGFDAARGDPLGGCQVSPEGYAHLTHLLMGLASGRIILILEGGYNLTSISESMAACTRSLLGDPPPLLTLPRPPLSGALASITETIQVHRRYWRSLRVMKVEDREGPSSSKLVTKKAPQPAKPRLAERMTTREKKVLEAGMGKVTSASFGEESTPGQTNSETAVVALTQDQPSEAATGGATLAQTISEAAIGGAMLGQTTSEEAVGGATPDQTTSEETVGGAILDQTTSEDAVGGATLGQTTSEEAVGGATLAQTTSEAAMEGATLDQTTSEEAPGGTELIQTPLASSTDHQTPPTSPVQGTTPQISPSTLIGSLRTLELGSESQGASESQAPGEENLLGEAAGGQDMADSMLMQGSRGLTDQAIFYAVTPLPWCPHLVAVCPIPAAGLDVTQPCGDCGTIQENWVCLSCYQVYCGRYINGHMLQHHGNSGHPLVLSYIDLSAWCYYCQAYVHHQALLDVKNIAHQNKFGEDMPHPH

[12] = biological target: T2, Protein deacetylase HDAC6 (Homo sapiens); assay: Inhibition of HDAC6 in human HL60 cells assessed as increase in acetyl-histone H3 expression at 0.1 to 10 uM after 24 hrs by immunoblot assay; assay type: cell-based; in short: as §2
[13] = biological target: T2, Protein deacetylase HDAC6 (Homo sapiens); assay: Inhibition of HDAC6 in human SEM cells assessed as increase in acetyl-histone H3 expression at 0.1 to 10 uM after 24 hrs by immunoblot assay; assay type: cell-based; in short: as §2
[14] = Cytotoxicity against human BCP-ALL cells derived from patient 1 after 72 hrs by CellTiter-Glo luminescent cell viability assay; assay type: functional, cell-based
SUP-B15 [15] = assay: Cytotoxicity against imatinib-resistant human SUP-B15 cells after 72 hrs by CellTiter-Glo luminescent cell viability assay; assay type: functional, cell-based; details: SUP-B15, 72 h
[16] = biological target: T2, Protein deacetylase HDAC6 (Homo sapiens); details: SEM, 0.1 to 10 uM
[17] = biological target: T2, Protein deacetylase HDAC6 (Homo sapiens); assay: Inhibition of HDAC6 in human SEM cells assessed as increase in acetyl-alpha tubulin expression at 0.1 to 10 uM after 24 hrs by immunoblot assay; assay type: cell-based; in short: as §2
[18] = Cytotoxicity against human BCP-ALL cells derived from patient 3 after 72 hrs by CellTiter-Glo luminescent cell viability assay; assay type: functional, cell-based
SEM cells [19] = assay: Antiproliferative activity against human SEM cells at IC50 to 2 times IC50 after 24 to 72 hrs by trypan exclusion method; assay type: functional, cell-based
[20] = biological target: T2, Protein deacetylase HDAC6 (Homo sapiens); details: SUP-B15, 0.1 to 10 uM
[21] = biological target: T2, Protein deacetylase HDAC6 (Homo sapiens); assay: Inhibition of HDAC6 in imatinib-resistant human SUP-B15 cells assessed as increase in acetyl-alpha tubulin expression at 0.1 to 10 uM after 24 hrs by immunoblot assay; assay type: cell-based; in short: as §2
KCL-22 [22] = assay: Cytotoxicity against imatinib-resistant human KCL22 cells after 72 hrs by CellTiter-Glo luminescent cell viability assay; assay type: functional, cell-based; details: KCL-22, 72 h; in short: as §4
[23] = Cytotoxicity against human RPMI18226 cells after 72 hrs by CellTiter-Glo luminescent cell viability assay; assay type: functional, cell-based; details: RPMI18226, 72 h
[24] = biological target: T2, Protein deacetylase HDAC6 (Homo sapiens); assay: Inhibition of HDAC6 in human HL60 cells assessed as increase in acetyl-alpha tubulin expression at 0.1 to 10 uM after 24 hrs by immunoblot assay; assay type: cell-based; in short: as §2
KCL-22 [25] = assay: Cytotoxicity against human KCL22 cells after 72 hrs by CellTiter-Glo luminescent cell viability assay; assay type: functional, cell-based; details: KCL-22, 72 h; in short: as §4
[26] = Cytotoxicity against human BCP-ALL cells derived from patient 4 after 72 hrs by CellTiter-Glo luminescent cell viability assay; assay type: functional, cell-based
HL-60 = assay: Cytotoxicity against human HL60 cells after 72 hrs by CellTiter-Glo luminescent cell viability assay; assay type: functional, cell-based; details: HL-60, 72 h
[27] = Cytotoxicity against human BCP-ALL cells derived from patient 2 after 72 hrs by CellTiter-Glo luminescent cell viability assay; assay type: functional, cell-based
In short: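 Compounds dispensed digitally at increasing concentrations, 50 nM–25 μM; viability read by CellTiter-Glo luminescence after 72 h. Raw data normalized to controls, IC50 from sigmoid dose curve by non-linear regression. Patient samples: primary cells from newly diagnosed or relapsed patients, cultured in stem cell expansion or mononuclear cell medium.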

[28] = biological target: T2, Protein deacetylase HDAC6 (Homo sapiens); assay: Inhibition of HDAC6 in imatinib-resistant human SUP-B15 cells assessed as increase in acetyl-histone H3 expression at 0.1 to 10 uM after 24 hrs by immunoblot assay; assay type: cell-based; in short: as §2
[29] = biological target: T2, Protein deacetylase HDAC6 (Homo sapiens); details: SEM, 1.6 uM

SMILES: CC(C)C[C@H](NC(=O)[C@H](Cc1ccccc1)NC(=O)c1cnccn1)B(O)O [BORTEZOMIB]
- inhibition (SUP-B15 [1]): Active
- inhibition (Homo sapiens): Active
- inhibition (SEM cells [2]): Active
- inhibition (SEM cells [3]): Active
- inhibition (SEM cells [4]): Active
- IC50 (PBMC): < 0.035 µM

SMILES: CC(C)C[C@@H](C=O)NC(=O)[C@H](CC(C)C)NC(=O)[C@H](CC(C)C)NC(=O)OCc1ccccc1 (Cbz-Leu-Leu-Leu-aldehyde)
- inhibition (SEM cells [5]): Active
- inhibition (SEM cells [6]): Active

SMILES: O=C(CCCCCCC(=O)Nc1ccccc1)NO [VORINOSTAT]
- IC50 [7]: > 25 µM
- IC50 [8]: > 25 µM
- IC50 [9]: > 25 µM

SMILES: O=C(CCCCCCNC(=O)c1cnc(N(c2ccccc2)c2ccccc2)nc1)NO [RICOLINOSTAT]
- IC50 (SEM cells [10]): 1.61 µM
- inhibition [11]: Active
- inhibition [12]: Active
- inhibition [13]: Active
- IC50 [14]: 0.29 µM
- IC50 (SUP-B15 [15]): 3.54 µM
- inhibition [16]: Active
- inhibition [17]: Active
- IC50 [7]: > 25 µM
- IC50 [18]: 4.45 µM
- IC50 [8]: > 25 µM
- Activity (SEM cells [19]): Active
- inhibition [20]: Active
- inhibition [21]: Active
- IC50 [9]: > 25 µM
- IC50 (KCL-22 [22]): 3.38 µM
- IC50 [23]: 1.97 µM
- inhibition [24]: Active
- IC50 (KCL-22 [25]): 3.75 µM
- IC50 [26]: 0.54 µM
- IC50 (PBMC): < 3.6 µM
- IC50 (HL-60): 2.36 µM
- IC50 [27]: 0.58 µM
- inhibition [28]: Active
- inhibition [29]: Active
